Experimental findings from PubChem BioAssay are described below.

A short description of test [1]: hit retest on RPL19A-GFP reporter strain – cell-based, S. cerevisiae, flow cytometry, cherry picks, mother/daughter gates, confirmation (AID 2270;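 active means GFP response below 50% of the DMSO control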). To be noted: 3 h, at 10 µM, stronger effect = lower value, 100 = same GFP as DMSO wells. In general terms: Flow cytometry measures light scatter and fluorescence of single cells or particles in a stream.
Test [2] in a line: yeast TOR pathway reporter LAP4-GFP change – cell-based, cherry picks, flow cytometry, mother/daughter gates, confirmation (AID 2271;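 active means GFP response above 150% of the DMSO control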;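 further: ratio of sample to DMSO plate mean so 100% equals DMSO level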). Conditions: S. cerevisiae LAP4-GFP strain, 3 h, at 10 µM, stronger effect = higher value, 100 means same as DMSO control. An outline of the steps:
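System: Alexa 633-stained baker's yeast GFP-fusion strain / Medium: synthetic complete (SC) yeast growth medium / Doses: compound at 10 µM, single point / Times: 3 h treatment at 30 °C with rotation / Detection: HT flow cytometry, GFP fluorescence channel / Benchmarks: DMSO-only negative wells, rapamycin 400 ng/mL positive wells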

The nature of test [3]: TOR pathway reporter MEP2-GFP, retest of hits – S. cerevisiae, flow cytometry GFP, cherry picks, confirmation (AID 2272;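 active means GFP response above 150% of the DMSO control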;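 further: ratio of well signal to plate DMSO mean so 100% equals DMSO level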). To be noted: S. cerevisiae MEP2-GFP strain, 3 h, at 10 µM, stronger effect = higher value.
Test [4] in a line: yeast AGP1-GFP fluorescence change, single-dose – cell-based, flow cytometry, S. cerevisiae, cherry picks, confirmation (AID 2273).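 Further: median GFP channel fluorescence over the whole cell population gate.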 Conditions: S. cerevisiae AGP1-GFP strain, 3 h, at 10 µM.
Test [5] can be described thus: TOR pathway CIT2 reporter hit retest – S. cerevisiae, GFP fusion, cherry picks, mother/daughter gates, confirmation (AID 2274). To be noted: S. cerevisiae CIT2-GFP strain, flow cytometry, 3 h, at 10 µM, stronger effect = higher value.
The mark [6] stands for this setting: measured here: daughter cell gate.
Setting [7] is: measured here: mother cell gate.
The mark [8] stands for this setting: measured here: daughter cell gate response.
Setting [9] is: measured here: mother cell gate response.

Activity calls are given as the source filed them.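 How the source made its calls, unless noted: active means GFP response above 150% of the DMSO level; inconclusive means fewer than 70 events counted for a yeast strain; inactive means the rest.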

As for `COc1ccccc1C1CC(c2c(-c3ccccc3)c3cc(Cl)ccc3[nH]c2=O)=NN1S(C)(=O)=O` (stereo unspecified), the GFP response vs DMSO in test [1] was 97.6% (inactive); in test [1] (setting [6]), 98.9%; in test [1] (setting [7]), 97.4%; in test [3], 119% (inactive). In addition, the GFP response relative to DMSO was 106% (inactive) in test [2], 107% in test [2] (setting [8]) and 105% in test [2] (setting [9]). The GFP response, % of DMSO in test [4] is 96.4% (inactive); in test [5] it was 113% (inactive); in test [5] (setting [6]), 112%; in test [5] (setting [7]) it was 112%.
As to `Oc1c(Br)cc(Br)cc1C=Nc1cccc2ncccc12`, the GFP response vs DMSO in test [1] was 104% (inactive); in test [1] (setting [6]), 93.9%; in test [1] (setting [7]), 98.6%; in test [3] it was 103% (inactive). The GFP response relative to DMSO in test [2] was 125% (inactive); in test [2] (setting [8]), 110%; in test [2] (setting [9]), 126%. For the same compound, the GFP response, % of DMSO is 95.7% (inactive) in test [4], 97.3% (inactive) in test [5], 99.2% in test [5] (setting [6]) and 89.5% in test [5] (setting [7]).
Regarding `Cc1noc2ncnc(Sc3ccccc3Cl)c12`, the GFP response vs DMSO in test [1] was 106% (inactive); in test [1] (setting [6]), 104%; in test [1] (setting [7]), 105%; in test [3], 109% (inactive). For the same compound, the GFP response relative to DMSO in test [2] was 112% (inactive); in test [2] (setting [8]), 111%; in test [2] (setting [9]) it was 112%. The GFP response, % of DMSO in test [4] is 101% (inactive); in test [5], 116% (inactive); in test [5] (setting [6]) it was 113%; in test [5] (setting [7]) it was 114%.
As to `COC(=O)c1ccc(/C=C/C(=O)c2cccc(OC)c2)cc1`, the GFP response vs DMSO is 104% (inactive) in test [1], 102% in test [1] (setting [6]), 103% in test [1] (setting [7]) and 105% (inactive) in test [3]. Besides, the GFP response relative to DMSO in test [2] is 117% (inactive); in test [2] (setting [8]), 112%; in test [2] (setting [9]) it was 116%. Further, the GFP response, % of DMSO in test [4] was 101% (inactive); in test [5], 103% (inactive); in test [5] (setting [6]) it was 101%; in test [5] (setting [7]), 102%.
Regarding `CS(=O)(=O)Nc1ccc(C2=NN(S(C)(=O)=O)C(c3ccccc3)C2)cc1` (stereo unspecified), the GFP response vs DMSO in test [1] is 98.7% (inactive); in test [1] (setting [6]), 98.1%; in test [1] (setting [7]), 98.6%; in test [3], 157% (inactive). For the same compound, the values for the GFP response relative to DMSO in test [2], in test [2] (setting [8]) and in test [2] (setting [9]) were 133% (inactive), 138% and 129%, respectively. Also, the GFP response, % of DMSO in test [4] is 115% (inactive); in test [5], 114% (inactive); in test [5] (setting [6]) it was 112%; in test [5] (setting [7]), 114%.
With `C=CCOc1ccc(C(=O)n2cc(C(=O)OC)c3ccccc32)cc1`, the GFP response vs DMSO in test [1] was 95.6% (inactive); in test [1] (setting [6]) it was 97.1%; in test [1] (setting [7]), 96.4%; in test [3] it was 96.2% (inactive). Moreover, the GFP response relative to DMSO is 96.7% (inactive) in test [2], 99.2% in test [2] (setting [8]) and 96.1% in test [2] (setting [9]). Besides, the GFP response, % of DMSO is 101% (inactive) in test [4], 101% (inactive) in test [5], 103% in test [5] (setting [6]) and 101% in test [5] (setting [7]).
`CCCCN(CC)S(=O)(=O)c1ccc(C(=O)Nc2nnc(-c3ccccc3Cl)o2)cc1`: the GFP response vs DMSO in test [1] was 98.8% (inactive); in test [1] (setting [6]), 99.1%; in test [1] (setting [7]), 98.5%; in test [3] it was 109% (inactive). For the same compound, the results for the GFP response relative to DMSO in test [2], in test [2] (setting [8]) and in test [2] (setting [9]) were 97.9% (inactive), 99.2% and 98.3%, respectively. Besides, the GFP response, % of DMSO in test [4] was 92.7% (inactive); in test [5], 98.3% (inactive); in test [5] (setting [6]), 99.1%; in test [5] (setting [7]), 98.5%.
Consider `Cn1cnnc1SCC(=O)Nc1nc(-c2ccc(F)cc2)cs1`, for which the GFP response vs DMSO in test [1] is 100% (inactive); in test [1] (setting [6]), 99.1%; in test [1] (setting [7]) it was 101%; in test [3], 103% (inactive). Besides, the GFP response relative to DMSO in test [2] is 97% (inactive); in test [2] (setting [8]) it was 95.9%; in test [2] (setting [9]) it was 97.3%. For the same compound, the GFP response, % of DMSO is 99.4% (inactive) in test [4], 102% (inactive) in test [5], 103% in test [5] (setting [6]) and 102% in test [5] (setting [7]).
As to `O=C(Nc1cc(Sc2ccccn2)cc([N+](=O)[O-])c1)c1cccc(F)c1`, the GFP response vs DMSO is 96.9% (inactive) in test [1], 96.1% in test [1] (setting [6]), 95.9% in test [1] (setting [7]) and 106% (inactive) in test [3]. The GFP response relative to DMSO in test [2] was 101% (inactive); in test [2] (setting [8]), 96%; in test [2] (setting [9]), 102%. In addition, the GFP response, % of DMSO was 95.7% (inactive) in test [4], 97.2% (inactive) in test [5], 95.8% in test [5] (setting [6]) and 94.9% in test [5] (setting [7]).
With `CCOC(=O)C1CCCN(c2c(C(=O)c3ccccc3)cnc3ccccc23)C1` (stereo unspecified), the GFP response vs DMSO in test [1] was 99.3% (inactive); in test [1] (setting [6]) it was 98.8%; in test [1] (setting [7]), 102%; in test [3] it was 97.5% (inactive). Moreover, the GFP response relative to DMSO in test [2] is 91.9% (inactive); in test [2] (setting [8]), 90.7%; in test [2] (setting [9]), 89.7%. The GFP response, % of DMSO in test [4] is 101% (inactive); in test [5] it was 104% (inactive); in test [5] (setting [6]) it was 104%; in test [5] (setting [7]), 101%.
On to `O=[N+]([O-])c1ccc(N2CCN(CCO)CC2)cc1Sc1ccccn1`, for which the GFP response vs DMSO is 97.8% (inactive) in test [1], 99.5% in test [1] (setting [6]), 98% in test [1] (setting [7]) and 99.3% (inactive) in test [3]. The GFP response relative to DMSO in test [2] was 94.1% (inactive); in test [2] (setting [8]), 96%; in test [2] (setting [9]), 95.4%. The GFP response, % of DMSO in test [4] was 96.1% (inactive); in test [5], 101% (inactive); in test [5] (setting [6]), 101%; in test [5] (setting [7]), 102%.
Take `CC(C)n1c(=S)[nH]c2c1c(=O)[nH]c(=O)n2C`: the GFP response vs DMSO in test [1] is 98.8% (inactive); in test [1] (setting [6]), 97.3%; in test [1] (setting [7]), 99.8%; in test [3] it was 100% (inactive). For the same compound, the GFP response relative to DMSO in test [2] is 99.8% (inactive); in test [2] (setting [8]), 102%; in test [2] (setting [9]), 101%. Moreover, the GFP response, % of DMSO in test [4] was 104% (inactive); in test [5] it was 100% (inactive); in test [5] (setting [6]), 99.7%; in test [5] (setting [7]) it was 102%.
As for `COc1cccc(C(=O)Nc2ccc(NC(=O)c3cc4ccccc4o3)c(OC)c2)c1`, the GFP response vs DMSO was 100% (inactive) in test [1], 98.1% in test [1] (setting [6]), 103% in test [1] (setting [7]) and 102% (inactive) in test [3]. Besides, the GFP response relative to DMSO was 89% (inactive) in test [2], 92.5% in test [2] (setting [8]) and 89% in test [2] (setting [9]). In addition, the GFP response, % of DMSO in test [4] was 95% (inactive); in test [5], 108% (inactive); in test [5] (setting [6]) it was 105%; in test [5] (setting [7]), 111%.
For the compound `O=S(=O)(c1ccc(-c2ccccc2)cc1)N1CCOCC1`, the GFP response vs DMSO in test [1] was 96.7% (inactive); in test [1] (setting [6]) it was 96.1%; in test [1] (setting [7]) it was 94.8%; in test [3], 103% (inactive). Further, the GFP response relative to DMSO in test [2] was 97.7% (inactive); in test [2] (setting [8]) it was 97.5%; in test [2] (setting [9]) it was 97.4%. Besides, the GFP response, % of DMSO in test [4] was 99.5% (inactive); in test [5] it was 95.8% (inactive); in test [5] (setting [6]), 95.8%; in test [5] (setting [7]), 93.8%.
On to `Cc1[nH]n(-c2ccccc2)c(=O)c1C(c1ccccc1[N+](=O)[O-])C(C#N)C#N` (stereo unspecified), for which the GFP response vs DMSO in test [1] is 106% (inactive); in test [1] (setting [6]), 84.6%; in test [1] (setting [7]), 98.8%; in test [3], 112% (inactive). The GFP response relative to DMSO in test [2] is 192% (active); in test [2] (setting [8]), 168%; in test [2] (setting [9]), 195%. Moreover, the GFP response, % of DMSO is 98.9% (inactive) in test [4], 98.4% (inactive) in test [5], 113% in test [5] (setting [6]) and 81.8% in test [5] (setting [7]).
As for `Cc1nnc(NC(=O)c2nc(S(=O)(=O)Cc3ccccc3C)ncc2Cl)s1`, the GFP response vs DMSO is 97.1% (inactive) in test [1], 96.4% in test [1] (setting [6]), 94.4% in test [1] (setting [7]) and 99.3% (inactive) in test [3]. Further, the results for the GFP response relative to DMSO in test [2], in test [2] (setting [8]) and in test [2] (setting [9]) were 98.9% (inactive), 99% and 97.4%, respectively. Moreover, the GFP response, % of DMSO in test [4] is 98.2% (inactive); in test [5], 97.2% (inactive); in test [5] (setting [6]), 97.6%; in test [5] (setting [7]), 96%.
